Calls of active or inactive are those of the source. The rule behind the calls is not given here.
Tests used:
3T3-L1 [1] = assay: Induction of adipogenesis in mouse 3T3L1 cells assessed as increase of adiponectin expression at 10 uM after 8 to 12 days relative to control; assay type: functional
3T3-L1 [2] = assay: Cytotoxicity against mouse 3T3L1 cells assessed as glucose consumption at 10 uM by MTT assay; assay type: cell-based; details: 3t3-l1, 10 µM
3T3-L1 [3] = assay: Induction of adipogenesis in mouse 3T3L1 cells assessed as decrease of leptin level at 10 uM after 24 hrs (reference value: 3089.21 +/- 33.37 pg/ml); assay type: functional
3T3-L1 [4] = assay: Induction of adipogenesis in mouse 3T3L1 cells assessed as increase of adiponectin level at 10 uM after 8 to 12 days (reference value: 843.78 +/- 20.61 ng/ml); assay type: functional
HepG2 [5] = assay: Cytotoxicity against human HepG2 cells assessed as glucose consumption at 10 uM by MTT assay in presence of insulin; assay type: cell-based; details: hepg2, 10 µM
Method in brief: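 HepG2 cells; glucose consumption measured with insulin co-present at 0.1 µM. Full procedure given in supplementary data (S3).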

HepG2 [6] = assay: Cytotoxicity against human HepG2 cells assessed as glucose consumption at 10 uM by MTT assay; assay type: cell-based; details: hepg2, 10 µM
Rattus norvegicus [7] = assay: Hepatoprotective activity against high fat/high calorie diet-induced non-alcoholic fatty liver disease in Wistar rat assessed as serum adiponectin levels at 50 mg/kg, po qd for 4 weeks (reference value: 10.49 +/- 2.59 ng/ml); assay type: functional
Rattus norvegicus [8] = assay: Hepatoprotective activity against high fat/high calorie diet-induced non-alcoholic fatty liver disease in Wistar rat assessed as decreased liver weight at 50 mg/kg, po qd for 4 weeks (reference value: 21.4 +/- 3.1 g); assay type: functional
Rattus norvegicus [9] = assay: Toxicity in high fat/high calorie diet-induced non-alcoholic fatty liver disease Wistar rat model assessed as physiological signs of toxicity at 50 mg/kg, po qd for 4 weeks; assay type: organism-based; set-up: dose 50 mg/kg, route oral; details: in vivo, 672 h
Rattus norvegicus [10] = assay: Hepatoprotective activity against high fat/high calorie diet-induced non-alcoholic fatty liver disease in Wistar rat assessed as decreased triglyceride levels at 50 mg/kg, po qd for 4 weeks by radioimmunoassay (reference value: 2.38 +/- 1.20 mM); assay type: functional
Rattus norvegicus [11] = assay: Hepatoprotective activity against high fat/high calorie diet-induced non-alcoholic fatty liver disease in Wistar rat assessed as decreased LDL cholesterol levels at 50 mg/kg, po qd for 4 weeks by radioimmunoassay (reference value: 0.97 +/- 0.31 mM); assay type: functional
Rattus norvegicus [12] = assay: Hepatoprotective activity against high fat/high calorie diet-induced non-alcoholic fatty liver disease in Wistar rat assessed as decreased ALT levels at 50 mg/kg, po qd for 4 weeks (reference value: 47.52 +/- 4.98 u/l); assay type: functional
Rattus norvegicus [13] = assay: Hepatoprotective activity against high fat/high calorie diet-induced non-alcoholic fatty liver disease in Wistar rat assessed as insulin at 50 mg/kg, po qd for 4 weeks (reference value: 36.32 +/- 2.97 uU/ml); assay type: functional
Rattus norvegicus [14] = assay: Hepatoprotective activity against high fat/high calorie diet-induced non-alcoholic fatty liver disease in Wistar rat assessed as decreased FBS at 50 mg/kg, po qd for 4 weeks by radioimmunoassay (reference value: 9.23 +/- […] mM); assay type: functional
Rattus norvegicus [15] = assay: Hepatoprotective activity against high fat/high calorie diet-induced non-alcoholic fatty liver disease in Wistar rat assessed as HOMA-IR levels at 50 mg/kg, po qd for 4 weeks (reference value: 15.31 +/- 0.22); assay type: functional
Rattus norvegicus [16] = assay: Hepatoprotective activity against high fat/high calorie diet-induced non-alcoholic fatty liver disease in Wistar rat assessed as decrease in liver/body weight ratio at 50 mg/kg, po qd for 4 weeks (reference value: 4.95 %); assay type: functional; set-up: scale not given: the % may be the effect or the level left
Rattus norvegicus [17] = assay: Hepatoprotective activity against high fat/high calorie diet-induced non-alcoholic fatty liver disease in Wistar rat assessed as serum leptin levels at 50 mg/kg, po qd for 4 weeks (reference value: 7.59 +/- 2.36 ng/ml); assay type: functional
Rattus norvegicus [18] = assay: Hepatoprotective activity against high fat/high calorie diet-induced non-alcoholic fatty liver disease in Wistar rat assessed as decreased HDL cholesterol levels at 50 mg/kg, po qd for 4 weeks by radioimmunoassay (reference value: 1.20 +/- 0.43 mM); assay type: functional
Rattus norvegicus [19] = assay: Toxicity in high fat/high calorie diet-induced non-alcoholic fatty liver disease Wistar rat model assessed as abnormal behavioral at 50 mg/kg, po qd for 4 weeks; assay type: organism-based; set-up: dose 50 mg/kg, route oral; details: in vivo, 672 h
Rattus norvegicus [20] = assay: Hepatoprotective activity against high fat/high calorie diet-induced non-alcoholic fatty liver disease in Wistar rat assessed as decreased body weight at 50 mg/kg, po qd for 4 weeks (reference value: 431 +/- 19.4 g); assay type: functional
Rattus norvegicus [21] = assay: Hepatoprotective activity against high fat/high calorie diet-induced non-alcoholic fatty liver disease in Wistar rat assessed as reduction of fat accumulation in liver cells at 50 mg/kg, po qd for 4 weeks by oil red O and H & E staining; assay type: functional, organism-based; set-up: dose 50 mg/kg
Method in brief: (§1)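 Male Wistar rats on a high-fat/high-calorie diet were given compound orally at 50 mg/kg once daily for 4 weeks, suspended in Tween 80 and 5% saline. Liver sections were then stained with Oil Red O and H&E and compared against normal-diet and untreated diet-model rats.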

Rattus norvegicus [22] = assay: Hepatoprotective activity against high fat/high calorie diet-induced non-alcoholic fatty liver disease in Wistar rat assessed as decreased visceral fat assessed per 100 gram of body weight at 50 mg/kg, po qd for 4 weeks (reference value: 4.95 +/- 0.95 g/100g BW); assay type: functional
Rattus norvegicus [23] = assay: Hepatoprotective activity against high fat/high calorie diet induced NAFLD in Wistar rat assessed as restoration of liver cells at 50 mg/kg, po qd for 4 weeks by oil red O and H & E staining; assay type: functional, organism-based; set-up: dose 50 mg/kg; method in brief: as §1

Structure (SMILES)	Activity (3T3-L1 [1]) [%]	Activity (3T3-L1 [2])	Activity (3T3-L1 [3]) [pg/mL]	Activity (3T3-L1 [4]) [ng/mL]	further results
O=C(COc1ccc(C=C2C(=O)NC(=O)NC2=O)cc1)Nc1ccccc1	135.18	Non-toxic	1856.32	1111.73	–
CN(CCOc1ccc(CC2SC(=O)NC2=O)cc1)c1ccccn1 (stereo not drawn) [ROSIGLITAZONE]	157.31	–	1773.67	1324.73	Activity (HepG2 [5]): 29.41%; Activity (HepG2 [6]): 15.58%
O=C(COc1ccc(C=C2C(=O)NC(=O)NC2=O)cc1)Nc1ccccn1	180.32	Non-toxic	1271.98	1639.61	Activity (Rattus norvegicus [7]): 12.53 µg/mL; Activity (Rattus norvegicus [8]): 16 g; Activity (Rattus norvegicus [9]): Non-toxic; Activity (Rattus norvegicus [10]): 1.02 mM; Activity (Rattus norvegicus [11]): 0.18 mM; Activity (Rattus norvegicus [12]): 33.06 U/L; Activity (Rattus norvegicus [13]): 33.43 uU/ml; Activity (Rattus norvegicus [14]): 4.73 mM; Activity (Rattus norvegicus [15]): 7.03; Activity (Rattus norvegicus [16]): 4.34%; Activity (Rattus norvegicus [17]): 6 ng/mL; Activity (Rattus norvegicus [18]): 1.11 mM; Activity (Rattus norvegicus [19]): Non-toxic; Activity (Rattus norvegicus [20]): 360.5 g; Activity (Rattus norvegicus [21]): Active; Activity (Rattus norvegicus [22]): 3.98 g; Activity (Rattus norvegicus [23]): Active
Cc1ccc(NC(=O)COc2ccc(C=C3C(=O)NC(=S)NC3=O)cc2)nc1	146.94	Non-toxic	1514.81	1239.44	–
O=C(COc1ccc(C=C2C(=O)NC(=O)NC2=O)cc1)Nc1ccc(F)c(F)c1	143.8	Non-toxic	1571.98	1322.02	–

Source: ChEMBL document CHEMBL1938366, “Synthesis and biological activity of novel barbituric and thiobarbituric acid derivatives against non-alcoholic fatty liver disease” (Eur J Med Chem, 2011)
